Where “and” joins values, the source holds several entries; their conditions need not be identical. Equal entries are not always repeated.
Assays:
Type in all cases: functional, organism-based
Mus musculus [1] = assay: Tested for the concentration of DOPAC (dihydroxyphenyl-acetic acid) in striatum of mouse brain one week after four daily injections at dose of 20 mg/kg; set-up: dose 20 mg/kg
Summary of the method: (§1)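 Male CRL/CFW mice received subcutaneous injections daily for 4 days. Animals were killed 7 days after the last dose. Brains were removed rapidly, and striata were dissected, frozen on dry ice and stored at -15 °C until analysis of dopamine, DOPAC and HVA. Values are means ± standard errors for 6 mice/group.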

Mus musculus [2] = assay: Tested for the concentration of dopamine in striatum of mouse brain one week after four daily injections at 20 mg/kg dose; set-up: dose 20 mg/kg; summary of the method: as §1
Mus musculus [3] = assay: Tested for the concentration of HVA in striatum of mouse brain one week after four daily injections at doses of 20 mg/kg; set-up: dose 20 mg/kg; summary of the method: as §1
Mus musculus [4] = assay: Tested for the concentration of HVA in striatum of mouse brain one week after four daily injections at dose of 20 mg/kg; set-up: dose 20 mg/kg; summary of the method: as §1
Mus musculus [5] = assay: Tested for the concentration of HVA in striatum of mouse brain one week after four daily injections at a dosage of 80 mg/kg; set-up: dose 80 mg/kg; summary of the method: as §1
Mus musculus [6] = assay: Tested for the concentration of HVA in striatum of mouse brain one week after four daily injections at dose of 40 mg/kg; set-up: dose 40 mg/kg; summary of the method: as §1
Mus musculus [7] = assay: Tested for the concentration of dopamine in striatum of mouse brain one week after four daily injections at 80 mg/kg dose; set-up: dose 80 mg/kg; summary of the method: as §1
Mus musculus [8] = assay: Tested for the concentration of dopamine in striatum of mouse brain one week after four daily injections at 80 mg/kg of the compound; set-up: dose 80 mg/kg; summary of the method: as §1
Mus musculus [9] = assay: Tested for the concentration of HVA in striatum of mouse brain one week after four daily injections at dose of 80 mg/kg; set-up: dose 80 mg/kg; summary of the method: as §1
Mus musculus [10] = assay: Tested for the concentration of DOPAC (dihydroxyphenyl-acetic acid) in striatum of mouse brain one week after four daily injections at dose of 80 mg/kg; set-up: dose 80 mg/kg; summary of the method: as §1
Mus musculus [11] = assay: Tested for the concentration of DOPAC (dihydroxyphenyl-acetic acid) in striatum of mouse brain one week after four daily injections at dose of 40 mg/kg; set-up: dose 40 mg/kg; summary of the method: as §1
Mus musculus [12] = assay: Tested for the concentration of DOPAC (dihydroxyphenyl-acetic acid) in striatum of mouse brain one week after four daily injections at a dosage of 80 mg/kg; set-up: dose 80 mg/kg; summary of the method: as §1
Mus musculus [13] = assay: Tested for the concentration of dopamine in striatum of mouse brain one week after four daily injections at 40 mg/kg dose; set-up: dose 40 mg/kg; summary of the method: as §1

CCN1CC=C(c2cccc(OC)c2)CC1
Concentration (Mus musculus [1]): 4.6 nM/g and 5.55 nM/g
Concentration (Mus musculus [2]): 62.7 nM/g and 82.1 nM/g
Concentration (Mus musculus [3]): 5.46 nM/g
Concentration (Mus musculus [4]): 6.38 nM/g

COc1cccc(C2=CCN(C)CC2)c1
Concentration (Mus musculus [5]): 2.41 nM/g
Concentration (Mus musculus [1]): 5.09 nM/g
Concentration (Mus musculus [2]): 84.8 nM/g
Concentration (Mus musculus [6]): 5.66 nM/g
Concentration (Mus musculus [7]): 15.9 nM/g
Concentration (Mus musculus [8]): 7.9 nM/g
Concentration (Mus musculus [9]): 2.97 nM/g
Concentration (Mus musculus [10]): 1.38 nM/g
Concentration (Mus musculus [3]): 8.07 nM/g
Concentration (Mus musculus [11]): 2.93 nM/g
Concentration (Mus musculus [12]): 0.9 nM/g
Concentration (Mus musculus [13]): 38.1 nM/g

— ChEMBL document CHEMBL1123348, “Characterization of the neurotoxic potential of m-methoxy-MPTP and the use of its N-ethyl analogue as a means of avoiding exposure to a possible Parkinsonism-causing agent” (J Med Chem, 1986)
